The list is not random: actives were taken first. Their share in the collection is about 2.5%.
NSD2 inh = NSD2 (human) methyltransferase inhibition; NSD2 peptide methylation, AlphaScreen, 120 min; inhibition, % at 12.5 µM; actives 0.54% (n = 310,000)
CDK5 inh = blocks human CDK5/p35 kinase activity; Q00535+Q15078; Recombinant CDK5/p35, ADP-Glo luminescence, 60 min; inhibition, % at 10 µM; actives 0.01% (n = 330,000); AID 488839;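 active = highest replicate inhibition of at least 50% and at least 75% of replicates reaching 50%; inconclusive = only one of the two criteria met; inactive = both criteria failed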;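 also: plate controls were DMSO neutral control for no effect and GW8510 at 10 µM for full effect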
dFosB act = enhances mouse delta FosB homodimer DNA binding. purified delta FosB, TAMRA-CDK5 oligo fluorescence polarization; percent of positive-control signal above neutral wells. activation, % at 25 µM. actives 0.99% (n = 340,000);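 active = mean activation above about 17%, with every replicate also reaching it, limit read from the data, passing the limit was not always enough; inconclusive = only one of the two conditions met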
Dyrk1A ADPGlo = inhibitors of rat Dyrk1A kinase | AID 504441 | ADP-Glo luminescence, NFATc1 peptide | Q63470 | inhibition, % at 12.5 µM | actives 0.43% (n = 310,000);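 also: plate controls were vehicle with enzyme for no effect and no enzyme for full effect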
SR-BI DiI-HDL act = activators of SR-BI mediated HDL lipid uptake. CHO ldlA[mSR-BI] cells, DiI-HDL uptake fluorescence, 3 h; 100 = double the neutral-control signal. activation, % at 12.5 µM. actives 0.096% (n = 320,000). AID 504775;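 active = mean replicate activation of at least 60% and every replicate at or above 60%; inconclusive = mean or all-replicate condition met, but not both; inactive = mean below 60% and not all replicates reaching 60%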;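 also: 0% = median plate neutral-control signal and 100% = twice that signal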
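System: CHO ldlA[mSR-BI] cells / Medium: HEPES-buffered (25 mM, pH 7.4) F12 plus 0.5% BSA / Probe or stimulus: labelled HDL, 10 µg/mL / Doses: single compound concentration, delivered by pin transfer / Schedule: 3 h, 37 °C / Measured by: DiI fluorescence, bottom read / Measure: cell-associated DiI fluorescence as measure of HDL uptake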
SR-BI DiI inh = blocks mouse SR-BI lipid uptake from DiI-HDL | Q61009 | ldlA[mSR-BI] CHO cells, DiI-HDL uptake fluorescence, 3 h | actives 0.96% (n = 320,000) | inhibition, % at 12.5 µM;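 active = mean replicate inhibition of at least 70% and a set share of replicates each scoring 70 or more; inconclusive = meets just one of the two criteria; inactive = fails both criteria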;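 also: 0% = median of neutral control wells and 100% = median of positive control wells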
DiI quench = counter-screen for SR-BI lipid transfer inhibitors: DiI fluorescence quenchers; shares compounds with SR-BI DiI inh; AC50, µM (titrated, usually from 35 µM), inactives show at the top dose activity change, negative = quenching; actives 20% (n = 470); cell-free DiI-HDL fluorescence quenching, 30 min;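 active = quenching, a falling signal, with AC50 below a set limit tied to the top valid dose, actives reach about 32 µM in these data; inconclusive = no clear call, values can overlap the other calls; inactive = rising signal, and the rest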
The depositor's hits bear a star; ? = inconclusive; . = no result shown. Rule as the data show it, unless noted: active = inhibition above about 50%; inactive = the rest.

SMILES	NSD2 inh	CDK5 inh	dFosB act	Dyrk1A ADPGlo	SR-BI DiI-HDL act	SR-BI DiI inh	DiI quench
CC(=O)c1ccc(NC(=O)Nc2cccc(Cl)c2)cc1	-6	-1	-15	38	-13	13	.
Cc1c(C(=O)OCc2ccccc2)[nH]c2c1C(=O)CC(c1ccco1)C2 (centres undefined)	.	0	-7	-2	-84	84*	-3%
Cc1ccc(C(OCC(O)CNCc2ccc(F)cc2)c2ccccc2)cc1 (centres undefined)	4	0	-9	-2	5	-5	.
COc1ccc(NC(=O)COC(=O)c2ccc(S(=O)(=O)N(C)c3ccccc3OC)cc2)cc1OC	0	1	-9	-6	-10	10	.
CCC(=O)Nc1ccccc1-c1nnn(CC(=O)N2c3ccccc3CC2C)n1 (centres undefined)	-1	3	-9	-5	-65	65	6%
COc1ccc(CCN2CCCn3c2nc2c3c(=O)n(CC(C)C)c(=O)n2C)cc1OC	20	0	-7	4	3	-3	.
Cc1nc2cc(C(=O)NCCN3CCOCC3)ccc2n1-c1ccc(F)cc1F	.	0	-3	11	8	-8	.
COC(=O)c1[nH]c2c(c1C)C(=O)CC(c1cccs1)C2 (centres undefined)	0	1	-4	10	-82	82*	-6%
Cc1cc2oc(=O)cc(CN3CCN(C/C=C/c4ccccc4)CC3)c2cc1O	-1	-1	25*	9	-76	76*	-7%
CCOc1cc(N2CCOCC2)c(OCC)cc1NC(=O)c1cc(-c2ccco2)nc2ccccc12	0	-1	-1	-5	-79	79*	24µM*
CCCCC(c1nnnn1CC1CCCO1)N1CCN(c2cc(Cl)ccc2C)CC1 (centres undefined)	.	0	-11	1	-82	82*	5%
O=C(NNC(=O)c1cc(F)c(F)cc1Cl)c1ccc(NS(=O)(=O)c2cccs2)cc1	2	-1	-2	6	-14	14	.
CNC(=O)c1ccc(Nc2nnc(-c3ccc(O)cc3)c3ccccc23)cc1	-1	0	?	6	-99	99*	3%
O=C(N/N=C/c1c[nH]c2ccccc12)c1cc(-c2ccccc2)n[nH]1	-2	0	-11	15	-34	34	.
COc1ccc(NC(=O)C2CCN(C(=O)c3ccc(OC)cc3)CC2)cc1	.	0	-3	1	-115	115*	0%
CCC1(c2ccccc2)NC(=O)N(CC(=O)NC2CCCCCC2)C1=O (centres undefined)	48	1	-3	0	21	-21	.
O=C(Nc1nc2ccccc2[nH]1)c1cccc([N+](=O)[O-])c1	-1	1	2	13	-43	43	.
COc1ccccc1CN1CCN(S(=O)(=O)c2ccc(C)cc2)CC1	-1	0	3	2	28	-28	.
Cc1nc(NCc2cccnc2)c2c3c(sc2n1)CC(C)CC3 (centres undefined)	-1	1	-2	0	-71	?	-6%
CSc1ccccc1OCc1cc(C(=O)N(C)Cc2c(C)n[nH]c2C)no1	2	-1	-4	3	-78	78*	-4%
COc1ccc(C(=O)Nc2nc(C)cs2)cc1S(=O)(=O)N1CCOCC1	1	.	.	.	.	.	.
Cc1nc2c(-c3ccc(F)cc3)c(C)nn2c(C)c1CCC(=O)NC(C)CCc1ccco1 (centres undefined)	.	0	-7	4	-63	63	.
CC1CN(c2oc(COc3ccc(Cl)cc3Cl)nc2C#N)CC(C)O1 (centres undefined)	0	2	-6	-3	-81	81*	1%
COc1cc(OC)cc(C(=O)N[C@H](C(=O)OCC(=O)c2ccc3c(c2)NC(=O)CO3)C(C)C)c1	-2	1	-1	3	16	-16	6%

Screens from PubChem BioAssay.
